AHR activator: activates the human aryl hydrocarbon receptor; P35869; AHR-responsive luciferase reporter cells, luminescence; activation, % at 5 µM; 320,000 tested, 2.5% active; AID 2796; in the data active = activation above about 47%;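 also: 0% = vehicle wells and 100% = reference agonist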
PERK inhibitor: inhibitors of human PERK kinase. CHO PERK-DD fusion, SEAP luminescence translation reporter. 220,000 tested, 0.17% active. inhibition, % at 5.6 µM. AID 1416. Q9NZJ5;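 active = inhibition above the mean inhibition of all tested compounds plus 3 SD, set separately per screening campaign, cut at about 2.9% in these data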;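 also: PERK kinase domain activated by AP20187 dimerizer at 100 nM; 0% = DMSO with dimerizer and 100% = rapamycin at 8.4 µM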
Target sequence (Q9NZJ5 whole entry, looked up, the tested form may be a part): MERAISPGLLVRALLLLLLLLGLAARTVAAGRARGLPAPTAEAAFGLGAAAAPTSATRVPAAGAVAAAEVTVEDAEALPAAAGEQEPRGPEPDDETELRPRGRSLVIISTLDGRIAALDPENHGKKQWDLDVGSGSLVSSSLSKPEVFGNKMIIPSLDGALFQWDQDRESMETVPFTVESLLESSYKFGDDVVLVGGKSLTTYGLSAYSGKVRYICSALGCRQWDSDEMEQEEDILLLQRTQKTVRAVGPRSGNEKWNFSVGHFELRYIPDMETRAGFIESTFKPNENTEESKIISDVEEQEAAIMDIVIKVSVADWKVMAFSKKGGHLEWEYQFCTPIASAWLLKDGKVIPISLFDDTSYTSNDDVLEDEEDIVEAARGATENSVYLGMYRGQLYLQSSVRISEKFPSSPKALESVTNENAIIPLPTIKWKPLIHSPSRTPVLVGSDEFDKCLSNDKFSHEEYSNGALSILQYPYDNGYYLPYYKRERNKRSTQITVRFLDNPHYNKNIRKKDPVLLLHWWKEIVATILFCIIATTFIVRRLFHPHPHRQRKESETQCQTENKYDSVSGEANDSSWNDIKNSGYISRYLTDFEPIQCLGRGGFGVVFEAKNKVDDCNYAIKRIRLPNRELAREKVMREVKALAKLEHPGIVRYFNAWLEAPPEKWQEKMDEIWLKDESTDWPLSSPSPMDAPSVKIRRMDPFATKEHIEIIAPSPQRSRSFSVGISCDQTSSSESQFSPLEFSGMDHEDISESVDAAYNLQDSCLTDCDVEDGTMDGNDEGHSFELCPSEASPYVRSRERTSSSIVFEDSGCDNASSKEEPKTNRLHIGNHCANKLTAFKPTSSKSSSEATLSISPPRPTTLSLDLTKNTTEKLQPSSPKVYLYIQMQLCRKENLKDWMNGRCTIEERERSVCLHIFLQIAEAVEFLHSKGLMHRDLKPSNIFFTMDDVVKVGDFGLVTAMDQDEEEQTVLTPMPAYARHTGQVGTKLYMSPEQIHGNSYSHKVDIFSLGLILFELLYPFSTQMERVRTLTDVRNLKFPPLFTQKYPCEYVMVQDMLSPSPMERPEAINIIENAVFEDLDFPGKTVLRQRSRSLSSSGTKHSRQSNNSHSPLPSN
APP 5'UTR act: APP 5'UTR luciferase reporter activation | SH-SY5Y APP 5'UTR luciferase reporter, luminescence; zero percent = DMSO vehicle wells | activation, % at 2 µM | 190,000 tested, 1% active | AID 1276;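 active = activation above a set limit, based on mean plus 3 SD of controls, cut at about 140% in these data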
NF-kB neuron act: NF-kB expression increase, human neuronal cells; 190,000 tested, 1.6% active; AID 1239; fold change at 12.5 µM; NF-kB reporter expression; active compounds read high; in the data active = fold change above about 3.3
STAT1 act: STAT1 signaling activation; AID 932; NIH 3T3 STAT1-luciferase reporter, IFN-gamma, luminescence; 100% = IFN-gamma alone, no compound; activation (% of control), % at 5.5 µM; 200,000 tested, 2.6% active;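 active = activation above the screen-wide mean activation plus 3 SD, cut at about 130% in these data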;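 also: raw ratio to IFN-gamma control signal so 100% means no change and 0% no light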
Mdm2 ligase inh: blocks human Mdm2 ubiquitin ligase activity; Q00987; cell-based MDM2 ubiquitination luciferase reporter, 2 h; 0 = plate control, 100 = twice control, blank-subtracted; signal enhancement, % at 5 µM; 210,000 tested, 0.11% active;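 active = signal enhancement of 30% or more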;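 also: luminescence tracks abundance of the self-degrading MDM2-luciferase fusion protein; higher signal means inhibition of MDM2 E3 ligase activity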
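Material: Stable MDM2–luciferase fusion reporter cells | Amount: 2000 cells seeded into each well | Dosing: One concentration, 5 µM, with 0.2% DMSO | Incubation: 4 h cell settling then 2 h compound exposure, 37 °C | Measured by: Luciferase luminescence | Read-out basis: % enhancement relative to plate controls after blank subtraction | Benchmarks: Control and blank well means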
* marks the source's active call; other numbers are inactive results; nt = no result shown. Shown are actives, neighbours in structure and some others; about 4.5% of the full set was active somewhere.

SMILES	AHR activator	PERK inhibitor	APP 5'UTR act	NF-kB neuron act	STAT1 act	Mdm2 ligase inh
CN(C)/C=C1\C(=O)Oc2ccccc2C1=O	-1	nt	nt	nt	nt	nt
COc1ccc(/C=C/C(=O)N2CC(C)OC(C)C2)cc1OC (stereo unspecified)	5	nt	nt	nt	nt	nt
COc1ccc(CCc2nc(C)ccc2O)cc1	6	0	0	1.8	93	-41
Cc1ccc(-c2ccc(CCC(=O)O)n2NC(N)=S)cc1	1	2	6	1.1	96	-6
COc1ccc(OC)c(Cc2nnc(CCC(=O)N3CCCCC3)o2)c1	10	1	19	1.9	132*	-12
COc1cc(CNn2cn[nH]c2=S)cc(Cl)c1OCc1ccc(F)cc1	87*	1	24	1	91	-14
CNS(=O)(=O)c1cccc(C(=O)OCC(=O)Nc2ccc(N3CCCCC3)cc2)c1	1	1	27	1.5	106	-30
CC(=O)c1ccc(OCc2cc(C(=O)NC3CCCCC3)no2)cc1	9	nt	nt	nt	nt	nt
COc1ccc2nc(NCc3ccccc3)[nH]c2c1	17	0	18	1.7	121	-10
CCN(CC)C(=O)c1cc2sc3ccccc3c2s1	6	-1	76	2.7	142*	1
Cc1ccc(-c2nnc(CCC(=O)NCC3C4CC5CC(C4)CC3C5)o2)s1 (stereo unspecified)	0	0	45	2.7	147*	-6
COc1ccccc1N=NC1C(=O)N(C(N)=S)N=C1C (stereo unspecified)	64*	nt	nt	nt	nt	nt
Clc1ccc(/C=N/NC(=Nc2ccccc2)c2ccccn2)c(Cl)c1	14	0	164*	3.1	128	-7
N=c1n(CCN2CCCCC2)c2ccccc2n1CC(=O)c1cccs1	33	-1	nt	nt	nt	-11
COC(=O)c1ccc(NC(=O)CN(c2ccc(OC)cc2)S(C)(=O)=O)cc1	7	-1	20	2.8	134*	1
Cc1ccc(CNC(=O)CCNS(=O)(=O)c2cccc3nsnc23)cc1	1	nt	nt	nt	nt	nt
CN(C(=O)CSc1ncnc2sc3c(c12)CCCC3)C1CCS(=O)(=O)C1 (stereo unspecified)	7	nt	nt	nt	nt	nt
COc1ccc(-c2noc(-c3ccc4c(c3)OCO4)n2)cc1	2	0	23	3.9*	122	-40
O=C(Nc1sc(-c2ccccc2)cc1C(=O)O)c1ccccc1	33	1	nt	nt	nt	-8
c1ccc(-n2nnnc2Oc2ccc(-n3ccnc3)cc2)cc1	72*	0	4	1.2	101	-25
CCc1cc2cc(C)c(C)cc2nc1SCC(=O)NNC(=O)c1ccco1	7	1	22	0.9	100	-12
COc1cccc(C(=O)NC(=S)Nc2ccccc2N2CCCCC2)c1	73*	nt	nt	nt	nt	nt
O=C1OCc2ccc(NC(=O)c3c(F)cccc3Cl)cc21	-4	nt	nt	nt	nt	nt
CC(C)c1cc(NCCOCCO)n2c(nc3ccccc32)c1C#N	5	nt	nt	nt	nt	nt
CC(=O)Nc1nc(-c2ccccc2)nc(-c2ccccc2OC(C)=O)n1	75*	0	-13	0.5	102	-5
SMILES	AHR activator	PERK inhibitor	APP 5'UTR act	NF-kB neuron act	STAT1 act	Mdm2 ligase inh
CCc1ccc(S(=O)(=O)Nc2cc(SCC(=O)O)c(O)c3ccccc23)cc1	53*	0	-6	0.69	100	-5
COc1ccc(Nc2nnc(SC(C)C(=O)NC3CC3)s2)cc1 (stereo unspecified)	4	nt	nt	nt	nt	nt
O=[N+]([O-])c1ccc2nc(-c3ccc(Cl)cc3)n(OCc3ccccc3)c2c1	4	1	nt	4.5*	129*	-12
Cc1cc(=O)oc2cc(NC(=O)c3ccccc3Cl)ccc12	63*	nt	nt	nt	nt	nt
O=C(O/N=C/c1ccc2c(c1)OCO2)c1ccccc1Cl	0	0	7	3.7*	103	-10
Cc1ccc(C(=O)COC(=O)CNC(=O)c2cccs2)cc1	2	2	-2	1.1	102	14
O=C1CC2(CCN(C(=O)COc3ccccc3F)CC2)Oc2ccccc21	0	nt	nt	nt	nt	nt
Cc1cscc1NC(=O)/C=C/C(=O)O	10	3.5*	nt	nt	nt	8
Cc1ccccc1-n1nc(C(=O)O)cc1-c1ccccc1	-1	3.1*	-14	1.6	94	-4
O=C(NNS(=O)(=O)c1ccccc1F)c1ccccc1-n1cccc1	3	nt	nt	nt	nt	nt
COc1ccc(-c2csc(NC(=O)Nc3ccccc3)n2)cc1	3	nt	nt	nt	nt	nt
Cc1cccc2[nH]c3c(N4CCC5(CC4)OCCO5)ncnc3c12	35	-1	-9	0.59	92	-15
Cc1cccnc1NC(=O)c1sc2ccccc2c1Cl	69*	nt	nt	nt	nt	nt
COc1cc(C#Cc2c(-c3cncn3C)n(C)c3ccc(Br)cc23)cc(OC)c1	27	nt	nt	nt	nt	nt
Cc1ccc(S(=O)(=O)NCCCN2CCOCC2)cc1C	-1	1	3	1.4	97	3
CCCN1CCC2(CC1)C(C#N)=C(N)Oc1c2sc2nc(C)cc(C)c12	61*	-1	13	1.5	95	-24
CCc1ccc(NC(=O)C(=O)NCC2CCCO2)cc1 (stereo unspecified)	3	1	114	2.5	131*	-1
CCCCn1c(N)c(N(CC(C)C)C(=O)c2cc(Cl)nc3ccccc23)c(=O)[nH]c1=O	1	nt	nt	nt	nt	nt
COc1ccccc1CCNC(=O)C(=O)NCC1CCCN1S(=O)(=O)c1ccccc1 (stereo unspecified)	6	nt	nt	nt	nt	nt
Cc1ccc2nc(-c3ccc(N4C(=O)CC(N5CCCC(C)C5)C4=O)cc3)sc2c1 (stereo unspecified)	nt	0	84	1.5	107	-5
O=C(Oc1ccccc1N1C(=O)C2CC=CCC2C1=O)c1ccc(Br)cc1 (stereo unspecified)	27	0	-4	1.4	91	-6
O=C(Nc1nccs1)c1ccc(-c2ccccc2[N+](=O)[O-])o1	68*	nt	nt	nt	nt	nt
CCOC(=O)/C=C/C(=O)Nc1ccccc1-c1ccccc1NC(=O)/C=C/C(=O)OCC	0	0	nt	0.93	98	39*
COc1cc(SC)ccc1C(=O)Nc1ccc(Cl)cn1	9	1	148*	1.4	26	-88
COC(=O)c1nn(-c2ccc(-c3ccccc3)cc2)cc1O	-10	1	156*	4.6*	96	-6
CN(C(=O)c1ccco1)c1nnc(C23CC4CC(CC(C4)C2)C3)s1	-1	0	15	2.3	140*	6
O=C(N/N=C/C(Br)=C\c1ccccc1)c1n[nH]c2c1CCC2	39	-1	-96	8.3*	129*	-2
Cc1ccnc(NC(=O)COC(=O)c2ccc(F)cc2F)n1	-1	1	nt	nt	nt	-7

Bioassay records from PubChem.
